Bioassay records as filed in PubChem BioAssay.
Calb FLC: affects C. albicans growth with fluconazole; C. albicans CaCi-2 (fluconazole-resistant clinical isolate) + fluconazole, Alamar Blue growth, 48 h; growth inhibition, % (concentration not given with the values); 300,000 compounds, 0.57% hits;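 active means growth inhibition above about 58% in most replicates, limit read from the data, passing the limit was not always enough; inconclusive means exactly half the replicates above a set limit; inactive means most replicates below a set limit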;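 further: all wells also contain fluconazole at 8 µg/ml as a sub-toxic cotreatment; 0% = median of DMSO wells and 100% = median of geldanamycin control wells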
H9c2 TAG inh: reduces triacylglycerol accumulation in H9c2 cells | Nile Red lipid (TAG) fluorescence; cells loaded with 200 µM oleic acid | inhibition, % at 12.5 µM | 230,000 compounds, 0.66% hits;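 active means pattern-corrected inhibition of lipid staining of at least 50% with the nuclear-stain viability signal not falling by more than 50%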;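 further: 0% = DMSO wells and 100% = triacsin C control wells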
Beta apoptosis: blocks beta cell apoptosis | INS-1E cytokine-induced death, ATP luminescence, 48 h; percent of positive-control rescue, neutral wells zero | protection from apoptosis, % (no concentration beside the values) | 300,000 compounds, 0.8% hits;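 active means Every replicate reaches about 75%, or at least half do and their mean reaches it too, limit read from the data; inconclusive means At least half of replicates reach the limit but their mean does not; inactive means Under half of replicates reach the limit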;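 further: 0% = cytokine-treated negative control wells and 100% = positive control rescue; higher means more ATP so stronger rescue from cytokine killing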
T cruzi repl: blocks replication of Trypanosoma cruzi. inhibition, % (concentration not given with the values). T. cruzi beta-gal in NIH3T3, luminescence, 90 h. 300,000 compounds, 1.4% hits;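 active means mean inhibition across valid replicates above about 55%, limit read from the data; inconclusive means mean below that limit but half or more replicates reach it; inactive means mean below it, under half of replicates reach it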;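 further: signal also drops with host cell toxicity which is not excluded here; 0% = plate median of DMSO wells and 100% = zero luminescence signal; higher percent means less beta-gal luminescence so fewer parasites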
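System – NIH/3T3 host cells with β-galactosidase reporter T. cruzi · Doses – single 50 nL compound addition per well in DMSO · Reagent – 5000 T. cruzi trypomastigotes/well · Medium – Low-serum DMEM with 2% FBS · Timing – ≥90 h infection period, 3 h prior cell attachment · Evaluation – parasite load inhibition, % · Technique – GalScreen luminescence, 60 min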
A1 inh: inhibitors of the anti-apoptotic protein A1, read as caspase activation; MEF A1-2A-BIM cells, Caspase-Glo 3/7 luminescence, 3 h; percent of clofoctol response, vehicle zero; caspase activation, % (no concentration beside the values); 330,000 compounds, 0.066% hits; AID 2462;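 active means over half of replicate activation scores above 10%, or exactly half above 10 with the replicate mean above 10; inconclusive means replicate mean below 10 yet half the replicates above 10; inactive means over half of replicates below 10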
CSC inhib: cancer stem cell inhibition; cancer stem cell-like cells viability, luminescence; inhibition, % at 7.5 µM; 300,000 compounds, 1.1% hits; AID 2717; in the data active means inhibition above about 75%; inconclusive means no clear call, values can overlap the other calls; tested in HMLE shEcad cells
H9c2 TAG conf: triacylglycerol accumulation inhibition, confirmation; shares compounds with H9c2 TAG inh; H9c2 lipid accumulation, Nile Red fluorescence; cells loaded with 200 µM oleic acid; inhibition, % at 12.5 µM; 990 compounds, 71% hits; AID 651629;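 active means mean inhibition across replicates of 40% or more; inactive means mean inhibition below 40%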;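 further: plate controls were DMSO only wells for no effect and Triacsin C treated wells for full effect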
* marks the source's active call; other numbers are inactive results; ? = inconclusive; · = not tested or not shown. Most compounds without a hit are left out; they make up all but 3.1% or so of the library.

SMILES	Calb FLC	H9c2 TAG inh	Beta apoptosis	T cruzi repl	A1 inh	CSC inhib	H9c2 TAG conf
Cc1ccc2nc3n(c(=O)c2c1)-c1cc2ccccc2cc1C(=O)NC3Cc1ccc(O)cc1 (stereo not given)	·	63.9*	·	·	·	·	57.2*
COC(=O)[C@]1(CC(C)C)N[C@H](c2ccc(-c3ccc(OC)cc3)cc2)[C@@H]2C(=O)N(C)C(=O)[C@@H]21	-1.1	54.1*	0.8	-12.0	0.0	18.1	35.8
COC(=O)[C@]1(CC(C)C)N[C@H](c2ccc(-c3ccc(F)cc3)cc2)[C@@H]2C(=O)N(C)C(=O)[C@@H]21	-14.5	55.6*	4.5	17.9	-0.3	17.6	43.3*
COc1cc(OC)c(-c2nn3c(-c4ccco4)nnc3s2)cc1OC	·	53.6*	·	·	·	·	38.2
CCOc1ccc(CCNC(=O)c2cc3sc(Cl)cc3n2C)cc1OCC	-0.1	59.8*	-2.9	37.5	-0.4	5.7	40.7*
CCCOC(=O)c1ccc(NC(=O)CCOc2ccccc2)cc1	-13.4	64.8*	1.0	-11.3	-0.7	-15.8	60.8*
Cc1ccc(NC(=O)CCC(=O)N2CCN(S(=O)(=O)c3ccc(C)cc3)CC2)cc1	·	-0.1	2.3	·	0.2	-10.6	·
Cc1noc(C)c1S(=O)(=O)N(CC(=O)NCCc1ccccc1)c1ccc(C(C)C)cc1	4.6	·	-1.0	36.1	0.2	14.0	·
Cc1cc(C(=O)COC(=O)c2ccc([N+](=O)[O-])o2)c(C)n1CC1CCCO1 (stereo not given)	-4.6	71.7*	-6.3	13.5	-0.1	-3.9	53.5*
Nc1c(C(=O)Nc2ccccc2)c2nc3ccccc3nc2n1CCCN1CCOCC1	16.3	83.1*	2.3	26.8	-0.2	97.9*	86.0*
CCCC(C(=O)NC(C)(C)C)N(Cc1ccccc1)C(=O)c1snc(C(N)=O)c1N (stereo not given)	·	69.0*	·	·	·	·	0.1
O=C(Cn1cnc([N+](=O)[O-])n1)N/N=C/c1cccc2ccccc12	-0.1	-4.5	2.1	52.1	-0.6	-0.3	·
O=C(Nc1nc2ccccc2s1)c1ccc([N+](=O)[O-])o1	43.6	·	-28.2	53.0	-2.0	33.3	·
COCc1nnc(NC(=O)c2ccc(S(=O)(=O)N(C)Cc3ccccc3)cc2)o1	5.3	·	5.0	-21.0	0.6	20.4	·
NC(=S)N=Nc1c(O)n(Cc2ccccc2)c2ccccc12	-9.6	·	5.8	40.8	0.0	-2.0	·
N#CCCN1CCN(CCC#N)CC1	-4.6	·	·	-2.8	0.9	·	·
c1ccc(N=NC2=NN(c3ccccc3)CS2)cc1	·	95.6*	·	·	·	·	112.8*
O=S(=O)(CCN1CCCCC1)Oc1ccc(Cl)cc1Cl	-1.3	-1.7	-5.5	4.8	-0.8	7.9	·
Nc1c(-c2ccccc2)cnn1-c1cccc(Cl)c1	-5.0	·	6.8	-5.7	-10.5	2.2	·
CCOC(=O)c1cc(-c2ccccc2)sc1NC(=O)C(C)N1C(=O)NC(C)(c2ccc(Cl)cc2)C1=O (stereo not given)	-2.5	75.6*	1.5	49.6	-0.1	3.6	76.4*
COC(=O)C1=C(C)N(Cc2ccccc2)C(=NCc2cc(OC)c(OC)c(OC)c2)N[C@H]1c1ccc(Br)cc1	·	61.7*	-3.4	·	-0.3	26.0	62.5*
COc1ccc(-n2ccnc2SCC(=O)NC2CCCC2)c(OC)c1	1.7	71.1*	-6.9	-8.6	1.2	-17.0	16.6
O=C1OC(c2ccccc2)(c2ccccc2)c2ccccc21	·	-31.0	·	·	·	·	·
COc1cc(S(=O)(=O)NCC2(N3CCCCC3)CCCCC2)ccc1NC(C)=O	·	0.3	·	·	·	·	·
O=C(OCC(=O)N1CCCC1=O)c1cc2ccccc2o1	·	4.0	-4.7	·	-0.3	-2.8	·
